Data taken from ChEMBL document CHEMBL3045605, “Synthesis and anticancer evaluation of novel 3,5-diaryl-thiazolo[4,5-d]pyrimidin-2-one derivatives” (2013).

What was measured:
Assay type in all cases: functional
NCI-H23 [1] = test: Anticancer activity against Homo sapiens (human) NCI-H23 cells assessed as cell growth at 10 uM by SRB assay; details: read-out: Activity
Procedure, shortened: (§1)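 Single-dose screen in the NCI 60-human-tumour-cell-line panel (nine cancer types) at 10−5 M. Cell growth was estimated by sulforhodamine B protein staining and reported as percent growth of treated cells relative to untreated controls.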

HOP-92 [2] = test: Anticancer activity against Homo sapiens (human) HOP92 cells assessed as cell growth at 10 uM by SRB assay; details: read-out: Activity
Procedure, shortened: (§2)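 NCI 60-cell human tumour panel (nine cancer types) screened at one concentration, 10−5 M. Cell growth estimated by sulforhodamine B protein staining and reported as percent growth of treated cells relative to untreated controls.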

HOP-92 [3] = test: Anticancer activity against Homo sapiens (human) HOP92 cells by SRB assay
Procedure, shortened: (§3)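 NCI 60-line panel, five tenfold dilutions from 10−4 to 10−8 M, growth read by sulforhodamine B staining against untreated controls. From the dose–response per line: GI50 (molar concentration giving half growth inhibition), TGI (molar concentration giving total growth inhibition, cytostatic) and LC50 (molar concentration killing 50% of initial cells, cytotoxic).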

NCI-H23 [4] = test: Anticancer activity against Homo sapiens (human) NCI-H23 cells by SRB assay
Procedure, shortened: (§4)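 Five-dose NCI 60-cell-line panel testing at tenfold dilutions from 10−4 to 10−8 M, with growth read by sulforhodamine B protein staining. For each cell line: GI50 is the molar concentration giving half growth inhibition; TGI is total growth inhibition (cytostatic); LC50 is the molar concentration killing 50% of the initial cells (cytotoxic).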

SR = test: Anticancer activity against Homo sapiens (human) SR cells by SRB assay
Procedure, shortened: (§5)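 NCI five-dose follow-up on the 60-line human tumour panel at tenfold dilutions from 10−4 to 10−8 M, with growth read by sulforhodamine B protein assay against untreated controls. For each cell line, GI50 (half growth inhibition), TGI (total growth inhibition) and LC50 (50% death of initial cells) are calculated as molar concentrations.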

[5] = Anticancer activity against Homo sapiens (human) RPMI8266 cells by SRB assay; procedure, shortened: as §4
HOP-62 = test: Anticancer activity against Homo sapiens (human) HOP62 cells assessed as cell growth at 10 uM by SRB assay; details: read-out: Activity; procedure, shortened: as §2
A549 = test: Anticancer activity against Homo sapiens (human) A549/ATCC cells assessed as cell growth at 10 uM by SRB assay; details: read-out: Activity; procedure, shortened: as §2
MOLT-4 = test: Anticancer activity against Homo sapiens (human) MOLT4 cells assessed as cell growth at 10 uM by SRB assay; details: read-out: Activity; procedure, shortened: as §1
ACHN = test: Anticancer activity against Homo sapiens (human) ACHN cells by SRB assay; procedure, shortened: as §3
NCI/ADR-RES [6] = test: Anticancer activity against Homo sapiens (human) NCI/ADR-RES cells by SRB assay; procedure, shortened: as §4
OVCAR-4 = test: Anticancer activity against Homo sapiens (human) OVCAR4 cells by SRB assay; procedure, shortened: as §4
UACC-62 = test: Anticancer activity against Homo sapiens (human) UACC62 cells by SRB assay; procedure, shortened: as §5
MDA-MB-435 [7] = test: Anticancer activity against Homo sapiens (human) MDA-MB-435 cells by SRB assay; procedure, shortened: as §4
LOX IMVI [8] = test: Anticancer activity against Homo sapiens (human) LOXIMVI cells by SRB assay; procedure, shortened: as §3
SF-295 [9] = test: Anticancer activity against Homo sapiens (human) SF295 cells by SRB assay; procedure, shortened: as §4
SF-268 = test: Anticancer activity against Homo sapiens (human) SF268 cells by SRB assay; procedure, shortened: as §4
SW-620 = test: Anticancer activity against Homo sapiens (human) SW620 cells by SRB assay; procedure, shortened: as §5
HCC 2998 = test: Anticancer activity against Homo sapiens (human) HCC2998 cells by SRB assay; procedure, shortened: as §3
786-0 = test: Anticancer activity against Homo sapiens (human) 786-0 cells assessed as cell growth at 10 uM by SRB assay; details: read-out: Activity; procedure, shortened: as §2
NCI/ADR-RES [10] = test: Anticancer activity against Homo sapiens (human) NCI/ADR-RES cells assessed as cell growth at 10 uM by SRB assay; details: read-out: Activity; procedure, shortened: as §1
SK-OV-3 = test: Anticancer activity against Homo sapiens (human) SKOV3 cells assessed as cell growth at 10 uM by SRB assay; details: read-out: Activity; procedure, shortened: as §1
OVCAR-8 = test: Anticancer activity against Homo sapiens (human) OVCAR8 cells assessed as cell growth at 10 uM by SRB assay; details: read-out: Activity; procedure, shortened: as §1
SK-MEL-28 = test: Anticancer activity against Homo sapiens (human) SK-MEL-28 cells assessed as cell growth at 10 uM by SRB assay; details: read-out: Activity; procedure, shortened: as §1
MDA-MB-435 [11] = test: Anticancer activity against Homo sapiens (human) MDA-MB-435 cells assessed as cell growth at 10 uM by SRB assay; details: read-out: Activity; procedure, shortened: as §1
LOX IMVI [12] = test: Anticancer activity against Homo sapiens (human) LOXIMVI cells assessed as cell growth at 10 uM by SRB assay; details: read-out: Activity; procedure, shortened: as §2
SF-295 [13] = test: Anticancer activity against Homo sapiens (human) SF295 cells assessed as cell growth at 10 uM by SRB assay; details: read-out: Activity; procedure, shortened: as §1
T47D [14] = test: Anticancer activity against Homo sapiens (human) T47D cells by SRB assay; procedure, shortened: as §5
MDA-MB-231 [15] = test: Anticancer activity against Homo sapiens (human) MDA-MB-231/ATCC cells by SRB assay; procedure, shortened: as §3
RXF 393 = test: Anticancer activity against Homo sapiens (human) RXF393 cells by SRB assay; procedure, shortened: as §4
PC-3 = test: Anticancer activity against Homo sapiens (human) PC3 cells by SRB assay; procedure, shortened: as §4
CAKI-1 [16] = test: Anticancer activity against Homo sapiens (human) CAKI-1 cells by SRB assay; procedure, shortened: as §3
A498 = test: Anticancer activity against Homo sapiens (human) A498 cells by SRB assay; procedure, shortened: as §3
T47D [17] = test: Anticancer activity against Homo sapiens (human) T47D cells assessed as cell growth at 10 uM by SRB assay; details: read-out: Activity
Procedure, shortened: (§6)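 NCI 60-cell human tumour panel (leukemia, melanoma, lung, colon, CNS, breast, ovarian, prostate, renal lines) given a single 10−5 M dose. Growth is expressed as percent growth of treated cells relative to untreated controls, with cell growth/viability estimated by sulforhodamine B protein staining.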

MDA-MB-231 [18] = test: Anticancer activity against Homo sapiens (human) MDA-MB-231/ATCC cells assessed as cell growth at 10 uM by SRB assay; details: read-out: Activity; procedure, shortened: as §2
UO-31 = test: Anticancer activity against Homo sapiens (human) UO31 cells assessed as cell growth at 10 uM by SRB assay; details: read-out: Activity; procedure, shortened: as §6
CAKI-1 [19] = test: Anticancer activity against Homo sapiens (human) CAKI-1 cells assessed as cell growth at 10 uM by SRB assay; details: read-out: Activity; procedure, shortened: as §2
SN12C = test: Anticancer activity against Homo sapiens (human) SN12C cells assessed as cell growth at 10 uM by SRB assay; details: read-out: Activity; procedure, shortened: as §1
[20] = read-out: pLC50 (the source's name) (converted)

Work on `O=c1sc2c(Cl)nc(-c3ccccc3)nc2n1-c1ccccc1` yielded a growth at 10 µM (NCI-H23 [1]) of 20%, a growth at 10 µM (HOP-92 [2]) of 24% and a GI50 (HOP-92 [3]) of 3.09 µM. For the same compound, the TGI (HOP-92 [3]; read-out: pTGI (converted)) was 67.6 µM, the GI50 (NCI-H23 [4]) was 3.63 µM and the TGI (NCI-H23 [4]; read-out: pTGI (converted)) was 30.9 µM. It also gave a GI50 (SR) of 2.63 µM, a TGI (SR; read-out: pTGI (converted)) of 21.4 µM and a GI50 [5] of 44.7 µM. The growth at 10 µM (HOP-62) was 15%, the growth at 10 µM (A549) was 87% and the growth at 10 µM (MOLT-4) was 54%. For the same compound, the GI50 (ACHN) was 6.92 µM, the GI50 (NCI/ADR-RES [6]) was 21.4 µM and the GI50 (OVCAR-4) was 5.01 µM. It also gave a TGI (OVCAR-4; read-out: pTGI (converted)) of 35.5 µM, a GI50 (UACC-62) of 20 µM and a GI50 (MDA-MB-435 [7]) of 4.9 µM. The TGI (MDA-MB-435 [7]; read-out: pTGI (converted)) was 45.7 µM, the GI50 (LOX IMVI [8]) was 2.04 µM and the CC50 (LOX IMVI [8]; [20]) was 18.2 µM. For the same compound, the TGI (LOX IMVI [8]; read-out: pTGI (converted)) was 4.79 µM, the GI50 (SF-295 [9]) was 57.5 µM and the GI50 (SF-268) was 10.5 µM. The TGI (SF-268; read-out: pTGI (converted)) was 38 µM, the GI50 (SW-620) was 2.75 µM and the TGI (SW-620; read-out: pTGI (converted)) was 9.12 µM. For the same compound, the GI50 (HCC 2998) was 81.3 µM, the growth at 10 µM (786-0) was 41% and the growth at 10 µM (NCI/ADR-RES [10]) was 66%. It also gave a growth at 10 µM (SK-OV-3) of 81%, a growth at 10 µM (OVCAR-8) of -45% and a growth at 10 µM (SK-MEL-28) of 9%. The growth at 10 µM (MDA-MB-435 [11]) was 26%, the growth at 10 µM (LOX IMVI [12]) was -44% and the growth at 10 µM (SF-295 [13]) was 92%. The GI50 (T47D [14]) was 17 µM, the GI50 (MDA-MB-231 [15]) was 6.31 µM and the GI50 (RXF 393) was 2.4 µM. It also gave an LC50 (RXF 393) of 38 µM, a TGI (RXF 393; read-out: pTGI (converted)) of 8.91 µM and a GI50 (PC-3) of 3.31 µM. It also gave a CC50 (PC-3; [20]) of 81.3 µM, a TGI (PC-3; read-out: pTGI (converted)) of 14.5 µM and a GI50 (CAKI-1 [16]) of 2.34 µM. It also gave an LC50 (CAKI-1 [16]) of 46.8 µM, a TGI (CAKI-1 [16]; read-out: pTGI (converted)) of 5.75 µM and a GI50 (A498) of 3.47 µM. For the same compound, the growth at 10 µM (T47D [17]) was 57%, the growth at 10 µM (MDA-MB-231 [18]) was 37% and the growth at 10 µM (UO-31) was -79%. The growth at 10 µM (CAKI-1 [19]) was -30% and the growth at 10 µM (SN12C) was 43%.
